Results taken from PubChem BioAssay AID588806 (The Scripps Research Institute Molecular Screening Center, 2011).

Target: Palmitoyl-protein thioesterase ABHD10, mitochondrial (Mus musculus) (UniProt Q6PE15)
Experiment: endogenous mouse ABHD10 activity inhibitors – cell-based, competitive gel ABPP, fluorescence, PME-1 inhibitor project, late-stage follow-up (AID 588806)
Conditions: BW5147 mouse T cells, in situ FP-Rh gel ABPP, 4 h, stronger effect = higher value
Summary of the method: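 Assay system – in situ endogenous ABHD10, murine T cells derived from BW5147 · Compound – three test concentrations per compound, 0.25, 0.1 and 0.05 µM · Times – compound 4 h 37 °C, probe 30 min 25 °C · Signal – SDS-PAGE separation with in-gel fluorescence scanning of probe-labelled bands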

Sequence of Palmitoyl-protein thioesterase ABHD10, mitochondrial (Mus musculus) (Q6PE15 whole entry, looked up): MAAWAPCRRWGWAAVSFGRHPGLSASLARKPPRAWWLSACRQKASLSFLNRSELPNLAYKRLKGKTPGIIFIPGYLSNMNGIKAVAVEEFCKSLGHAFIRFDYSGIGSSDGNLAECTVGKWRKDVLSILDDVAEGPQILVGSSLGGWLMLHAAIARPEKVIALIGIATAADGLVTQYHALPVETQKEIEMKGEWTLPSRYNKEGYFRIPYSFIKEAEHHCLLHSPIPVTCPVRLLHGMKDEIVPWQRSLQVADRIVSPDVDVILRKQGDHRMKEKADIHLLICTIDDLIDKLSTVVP

inhibition (at 0.25 µM) [%] | inhibition (inhibition, at 0.05 µM) [%] | inhibition (inhibition, at 0.1 µM) [%] | SMILES
90 | 60 | 80 | CCCOC(=O)N1C(=O)[C@@](CC)(c2ccc(C)cc2)N1C(=O)OCCC
90 | 75 | 70 | CC[C@@]1(c2ccc(C)cc2)C(=O)N(C(=O)OC(C)C)N1C(=O)OC(C)C
70 | 40 | 60 | C=CCOC(=O)N1C(=O)[C@@](CC)(c2ccc(C)cc2)N1C(=O)OCC=C
